Test results reported in ChEMBL document CHEMBL5696442, “Discovery of type II inhibitors of TGFβ-activated kinase 1 (TAK1) and mitogen-activated protein kinase kinase kinase kinase 2 (MAP4K2)” (J Med Chem, 2015).
Active and inactive are the calls of the source. The calls are words filed in the database; no cut-off is given here.

What was measured:
[1] = target: T1, Inhibitor of nuclear factor kappa-B kinase subunit epsilon (Homo sapiens) (UniProt Q14164); test: Inhibition of IKKe Lys2 labeling site in human A-375 cells at 5 uM by KiNativ Profiling analysis relative to control; assay type: cell-based
T1 sequence (whole entry): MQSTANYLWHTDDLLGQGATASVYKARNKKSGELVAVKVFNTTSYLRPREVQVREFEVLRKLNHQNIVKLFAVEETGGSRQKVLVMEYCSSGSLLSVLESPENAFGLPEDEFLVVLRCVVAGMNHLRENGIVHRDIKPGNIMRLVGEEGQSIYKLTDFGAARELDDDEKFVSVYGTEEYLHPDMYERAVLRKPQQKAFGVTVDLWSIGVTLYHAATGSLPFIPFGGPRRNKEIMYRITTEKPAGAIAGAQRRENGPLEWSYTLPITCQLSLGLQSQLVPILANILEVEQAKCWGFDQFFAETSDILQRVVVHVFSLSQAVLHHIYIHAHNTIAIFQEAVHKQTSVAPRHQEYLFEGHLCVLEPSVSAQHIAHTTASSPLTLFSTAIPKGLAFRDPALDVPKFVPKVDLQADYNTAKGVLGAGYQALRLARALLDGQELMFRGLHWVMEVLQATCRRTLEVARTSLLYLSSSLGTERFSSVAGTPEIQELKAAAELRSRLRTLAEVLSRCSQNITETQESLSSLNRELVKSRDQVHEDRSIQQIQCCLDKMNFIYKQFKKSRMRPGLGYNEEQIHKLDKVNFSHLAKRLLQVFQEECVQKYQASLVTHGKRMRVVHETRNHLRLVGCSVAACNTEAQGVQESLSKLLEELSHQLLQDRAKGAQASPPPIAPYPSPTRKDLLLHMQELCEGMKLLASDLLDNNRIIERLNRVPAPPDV

[2] = target: Activin receptor type-2A (Homo sapiens) (UniProt P27037); test: Inhibition of ACVR2A (unknown origin) at 1 uM by Ambit Kinomescan binding assay relative to control
[3] = target: Homeodomain-interacting protein kinase 1 (Homo sapiens) (UniProt Q86Z02); test: Inhibition of HIPK1 (unknown origin) at 1 uM by Ambit Kinomescan binding assay relative to control; values are per cent of control
[4] = target: LIM domain kinase 2 (Homo sapiens) (UniProt P53671); test: Inhibition of LIMK2 (unknown origin) at 1 uM by Ambit Kinomescan binding assay relative to control; values are per cent of control
[5] = target: Myosin light chain kinase, smooth muscle (Homo sapiens) (UniProt Q15746); test: Inhibition of MYLK (unknown origin) at 10 uM by Ambit Kinomescan binding assay
Procedure, shortened: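 In vitro ATP-site competition binding assay against a panel of over 420 kinases (KinomeScan), with compound tested at 10 or 1 μM.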

[6] = target: Serine/threonine-protein kinase 10 (Homo sapiens) (UniProt O94804); test: Inhibition of LOK Lys1 labeling site harbouring ETGALAAAKVIETK in human A-375 cells at 5 uM by KiNativ Profiling analysis relative to control; assay type: cell-based
[7] = target: Activin receptor type-1 (Homo sapiens) (UniProt Q04771); test: Inhibition of ACVR1 (unknown origin) at 10 uM by Ambit Kinomescan binding assay
[8] = tested on: Epidermal growth factor receptor (Homo sapiens), P00533 [UNDEFINED MUTATION]; conditions: dose 10.0 µM
[9] = target: T2, Dual specificity mitogen-activated protein kinase kinase 6 (Homo sapiens) (UniProt P52564); test: Inhibition of MAP2K6 Lys1 labeling site in human A-375 cells at 0.5 uM by KiNativ Profiling analysis relative to control; assay type: cell-based
T2 sequence (whole entry): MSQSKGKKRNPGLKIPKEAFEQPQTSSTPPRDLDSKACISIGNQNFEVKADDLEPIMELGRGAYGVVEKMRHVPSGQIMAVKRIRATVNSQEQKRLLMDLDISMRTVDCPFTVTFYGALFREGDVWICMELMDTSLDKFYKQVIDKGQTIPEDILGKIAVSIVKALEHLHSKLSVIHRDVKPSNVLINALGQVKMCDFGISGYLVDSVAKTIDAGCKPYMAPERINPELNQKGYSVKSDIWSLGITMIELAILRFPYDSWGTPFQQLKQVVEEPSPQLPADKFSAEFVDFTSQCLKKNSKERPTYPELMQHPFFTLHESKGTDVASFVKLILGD

[10] = target: T3, Phosphatidylinositol 5-phosphate 4-kinase type-2 gamma (Homo sapiens) (UniProt Q8TBX8); test: Inhibition of PIP5K2C C2 labeling site in human Huh-7 cells at 10 uM by KiNativ Profiling analysis relative to control; assay type: cell-based
T3 sequence (whole entry): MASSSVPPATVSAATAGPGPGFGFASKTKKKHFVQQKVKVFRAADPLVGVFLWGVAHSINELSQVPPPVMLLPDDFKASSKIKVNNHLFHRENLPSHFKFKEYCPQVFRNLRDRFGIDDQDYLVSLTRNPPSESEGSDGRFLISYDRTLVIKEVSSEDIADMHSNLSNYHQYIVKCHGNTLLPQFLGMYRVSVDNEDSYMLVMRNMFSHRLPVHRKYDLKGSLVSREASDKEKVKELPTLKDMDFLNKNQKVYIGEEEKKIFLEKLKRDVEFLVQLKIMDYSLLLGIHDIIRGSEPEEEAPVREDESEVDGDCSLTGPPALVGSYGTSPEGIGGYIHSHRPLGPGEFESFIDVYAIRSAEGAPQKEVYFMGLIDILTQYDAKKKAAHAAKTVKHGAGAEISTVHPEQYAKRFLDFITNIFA

[11] = target: Serine/threonine-protein kinase 24 (Homo sapiens) (UniProt Q9Y6E0); test: Inhibition of MST3 Lys2 labeling site harbouring DIKAANVLLSEHGEVK in human Huh-7 cells at 1 uM by KiNativ Profiling analysis relative to control; assay type: cell-based
[12] = target: Cyclin-dependent kinase 9 (Homo sapiens) (UniProt P50750); test: Inhibition of CDK9 Lys2 labeling site in human Huh-7 cell lysate at 1 uM by KiNativ Profiling analysis relative to control; assay type: subcellular
[13] = target: Casein kinase I isoform epsilon (Homo sapiens) (UniProt P49674); test: Inhibition of CK1e Lys2 labeling site in human Huh-7 cells at 1 uM by KiNativ Profiling analysis relative to control; assay type: cell-based
[14] = target: Rho-associated protein kinase 1 (Homo sapiens) (UniProt Q13464); test: Inhibition of ROCK1 in human Huh-7 cell lysate at 1 uM by KiNativ Profiling analysis relative to control; assay type: subcellular
[15] = target: Calcium/calmodulin-dependent protein kinase type II subunit gamma (Homo sapiens) (UniProt Q13555); test: Inhibition of CaMK2g Lys1 labeling site harbouring KTSTQEYAAKIINTK in human Huh-7 cell lysate at 1 uM by KiNativ Profiling analysis relative to control; assay type: subcellular
[16] = target: Calcium/calmodulin-dependent protein kinase type II subunit delta (Homo sapiens) (UniProt Q13557); test: Inhibition of CaMK2d Lys2 labeling site in human Huh-7 cells at 1 uM by KiNativ Profiling analysis relative to control; assay type: cell-based
Calcium/calmodulin-dependent protein kinase type II subunit delta (Homo sapiens), sequence (Q13557 whole entry): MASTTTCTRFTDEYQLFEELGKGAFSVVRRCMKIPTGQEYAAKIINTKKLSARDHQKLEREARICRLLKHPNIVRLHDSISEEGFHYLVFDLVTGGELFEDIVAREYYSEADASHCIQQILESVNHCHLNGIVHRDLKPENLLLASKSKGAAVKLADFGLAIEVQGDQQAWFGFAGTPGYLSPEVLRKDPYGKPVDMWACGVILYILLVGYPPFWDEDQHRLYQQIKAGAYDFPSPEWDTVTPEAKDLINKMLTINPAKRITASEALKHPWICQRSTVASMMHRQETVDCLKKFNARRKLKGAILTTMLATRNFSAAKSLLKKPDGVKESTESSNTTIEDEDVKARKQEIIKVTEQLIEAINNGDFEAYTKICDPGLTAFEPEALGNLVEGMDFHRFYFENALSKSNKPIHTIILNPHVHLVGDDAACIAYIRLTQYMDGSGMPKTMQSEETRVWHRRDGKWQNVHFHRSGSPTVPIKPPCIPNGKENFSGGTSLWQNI

Calcium/calmodulin-dependent protein kinase type II subunit gamma (Homo sapiens), sequence (Q13555 whole entry): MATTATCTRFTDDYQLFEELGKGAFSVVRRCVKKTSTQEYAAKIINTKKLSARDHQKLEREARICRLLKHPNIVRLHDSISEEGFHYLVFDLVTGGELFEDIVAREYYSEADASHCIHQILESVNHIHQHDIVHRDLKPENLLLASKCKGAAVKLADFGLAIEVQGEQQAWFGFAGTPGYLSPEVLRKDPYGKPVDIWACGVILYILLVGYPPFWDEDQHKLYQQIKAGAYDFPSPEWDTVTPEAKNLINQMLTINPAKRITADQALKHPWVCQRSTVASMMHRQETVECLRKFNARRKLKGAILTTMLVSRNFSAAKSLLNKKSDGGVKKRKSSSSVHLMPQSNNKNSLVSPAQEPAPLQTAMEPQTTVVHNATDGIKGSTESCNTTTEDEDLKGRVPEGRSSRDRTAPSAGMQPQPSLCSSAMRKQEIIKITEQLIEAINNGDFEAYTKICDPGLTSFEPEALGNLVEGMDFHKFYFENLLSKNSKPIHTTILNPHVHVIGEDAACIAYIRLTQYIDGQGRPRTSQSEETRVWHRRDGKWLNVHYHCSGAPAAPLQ
Casein kinase I isoform epsilon (Homo sapiens), sequence (P49674 whole entry, looked up, canonical isoform): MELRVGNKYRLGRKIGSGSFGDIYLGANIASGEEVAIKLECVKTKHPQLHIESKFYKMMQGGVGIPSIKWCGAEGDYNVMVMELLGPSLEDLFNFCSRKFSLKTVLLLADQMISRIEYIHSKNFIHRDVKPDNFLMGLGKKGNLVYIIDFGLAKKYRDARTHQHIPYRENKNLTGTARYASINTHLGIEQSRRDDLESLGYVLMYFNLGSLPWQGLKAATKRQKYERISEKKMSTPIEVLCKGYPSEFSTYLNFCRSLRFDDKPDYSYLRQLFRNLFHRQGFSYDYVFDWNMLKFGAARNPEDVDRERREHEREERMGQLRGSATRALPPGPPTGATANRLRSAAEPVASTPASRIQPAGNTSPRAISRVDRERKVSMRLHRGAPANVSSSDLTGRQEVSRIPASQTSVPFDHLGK
Epidermal growth factor receptor (Homo sapiens), P00533 [UNDEFINED MUTATION], sequence (P00533 whole entry, looked up, change not shown): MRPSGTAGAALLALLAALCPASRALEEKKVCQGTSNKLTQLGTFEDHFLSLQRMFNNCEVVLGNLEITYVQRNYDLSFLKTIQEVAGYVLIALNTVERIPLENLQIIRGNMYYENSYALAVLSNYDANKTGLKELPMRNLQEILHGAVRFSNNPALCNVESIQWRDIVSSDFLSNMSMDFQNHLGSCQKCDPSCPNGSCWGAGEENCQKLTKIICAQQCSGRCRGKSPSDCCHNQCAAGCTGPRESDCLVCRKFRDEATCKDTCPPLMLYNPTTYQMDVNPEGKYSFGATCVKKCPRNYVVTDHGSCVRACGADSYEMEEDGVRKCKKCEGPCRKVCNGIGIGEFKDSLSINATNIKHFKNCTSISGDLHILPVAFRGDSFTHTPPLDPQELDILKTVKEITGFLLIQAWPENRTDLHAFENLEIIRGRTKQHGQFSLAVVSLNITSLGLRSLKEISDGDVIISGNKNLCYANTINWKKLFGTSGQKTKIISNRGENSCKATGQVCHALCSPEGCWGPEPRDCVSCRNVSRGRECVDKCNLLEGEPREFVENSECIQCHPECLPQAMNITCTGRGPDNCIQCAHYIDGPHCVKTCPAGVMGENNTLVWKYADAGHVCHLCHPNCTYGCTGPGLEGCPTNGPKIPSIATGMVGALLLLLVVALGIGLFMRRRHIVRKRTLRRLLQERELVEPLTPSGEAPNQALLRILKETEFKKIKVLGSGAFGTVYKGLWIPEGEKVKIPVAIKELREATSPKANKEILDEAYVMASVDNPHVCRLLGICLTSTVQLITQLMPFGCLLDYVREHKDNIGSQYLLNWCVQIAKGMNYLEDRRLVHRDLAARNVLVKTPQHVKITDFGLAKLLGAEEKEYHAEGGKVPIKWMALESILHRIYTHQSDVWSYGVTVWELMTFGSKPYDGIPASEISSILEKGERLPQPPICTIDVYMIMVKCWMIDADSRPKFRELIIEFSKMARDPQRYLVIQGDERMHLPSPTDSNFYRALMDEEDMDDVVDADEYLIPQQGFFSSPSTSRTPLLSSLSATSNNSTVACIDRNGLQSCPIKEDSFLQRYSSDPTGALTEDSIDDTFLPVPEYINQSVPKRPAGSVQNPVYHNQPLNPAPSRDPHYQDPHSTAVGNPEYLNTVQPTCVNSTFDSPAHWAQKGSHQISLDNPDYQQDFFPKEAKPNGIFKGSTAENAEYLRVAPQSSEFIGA
Cyclin-dependent kinase 9 (Homo sapiens), sequence (P50750 whole entry, canonical isoform): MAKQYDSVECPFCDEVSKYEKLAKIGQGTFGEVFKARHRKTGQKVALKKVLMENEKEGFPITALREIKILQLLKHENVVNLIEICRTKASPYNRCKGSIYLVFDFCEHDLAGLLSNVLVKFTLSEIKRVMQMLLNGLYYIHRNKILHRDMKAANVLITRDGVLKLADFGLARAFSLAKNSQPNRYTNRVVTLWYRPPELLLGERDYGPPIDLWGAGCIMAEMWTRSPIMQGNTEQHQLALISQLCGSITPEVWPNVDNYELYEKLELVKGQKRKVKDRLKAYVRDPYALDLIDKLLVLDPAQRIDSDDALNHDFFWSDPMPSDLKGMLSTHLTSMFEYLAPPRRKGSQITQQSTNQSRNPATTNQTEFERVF
Homeodomain-interacting protein kinase 1 (Homo sapiens), sequence (Q86Z02 whole entry, looked up, the tested form may be a part): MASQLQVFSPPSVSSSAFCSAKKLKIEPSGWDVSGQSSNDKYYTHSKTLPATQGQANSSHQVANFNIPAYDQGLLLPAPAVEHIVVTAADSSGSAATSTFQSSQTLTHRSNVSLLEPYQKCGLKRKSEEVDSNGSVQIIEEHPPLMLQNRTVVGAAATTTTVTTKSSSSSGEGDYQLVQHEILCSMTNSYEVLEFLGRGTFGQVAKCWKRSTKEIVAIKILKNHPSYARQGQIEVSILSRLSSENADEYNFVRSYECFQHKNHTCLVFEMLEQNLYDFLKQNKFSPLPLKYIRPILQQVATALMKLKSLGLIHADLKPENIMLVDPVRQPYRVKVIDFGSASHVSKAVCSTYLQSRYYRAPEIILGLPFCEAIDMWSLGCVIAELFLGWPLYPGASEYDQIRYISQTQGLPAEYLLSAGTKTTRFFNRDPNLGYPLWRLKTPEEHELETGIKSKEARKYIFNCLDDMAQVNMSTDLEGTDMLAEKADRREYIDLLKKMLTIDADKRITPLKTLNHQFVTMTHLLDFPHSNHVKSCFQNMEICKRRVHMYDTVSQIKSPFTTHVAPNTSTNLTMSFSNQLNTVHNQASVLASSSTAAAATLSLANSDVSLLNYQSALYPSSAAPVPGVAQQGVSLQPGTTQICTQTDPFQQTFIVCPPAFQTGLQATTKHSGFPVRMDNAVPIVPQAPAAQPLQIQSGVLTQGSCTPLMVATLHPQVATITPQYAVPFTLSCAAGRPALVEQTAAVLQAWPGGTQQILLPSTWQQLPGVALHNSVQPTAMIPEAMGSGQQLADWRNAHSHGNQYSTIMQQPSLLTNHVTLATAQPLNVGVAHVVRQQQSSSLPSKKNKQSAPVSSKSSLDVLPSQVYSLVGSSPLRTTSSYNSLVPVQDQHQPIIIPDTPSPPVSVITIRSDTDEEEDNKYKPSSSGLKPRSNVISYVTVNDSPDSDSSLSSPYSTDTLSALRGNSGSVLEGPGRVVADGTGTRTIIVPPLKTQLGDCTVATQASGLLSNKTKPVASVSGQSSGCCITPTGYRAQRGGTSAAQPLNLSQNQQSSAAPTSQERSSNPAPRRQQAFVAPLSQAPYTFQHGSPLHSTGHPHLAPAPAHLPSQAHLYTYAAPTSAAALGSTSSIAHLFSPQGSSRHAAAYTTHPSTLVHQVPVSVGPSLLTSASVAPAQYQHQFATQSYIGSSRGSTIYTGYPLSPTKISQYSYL
Activin receptor type-1 (Homo sapiens), sequence (Q04771 whole entry): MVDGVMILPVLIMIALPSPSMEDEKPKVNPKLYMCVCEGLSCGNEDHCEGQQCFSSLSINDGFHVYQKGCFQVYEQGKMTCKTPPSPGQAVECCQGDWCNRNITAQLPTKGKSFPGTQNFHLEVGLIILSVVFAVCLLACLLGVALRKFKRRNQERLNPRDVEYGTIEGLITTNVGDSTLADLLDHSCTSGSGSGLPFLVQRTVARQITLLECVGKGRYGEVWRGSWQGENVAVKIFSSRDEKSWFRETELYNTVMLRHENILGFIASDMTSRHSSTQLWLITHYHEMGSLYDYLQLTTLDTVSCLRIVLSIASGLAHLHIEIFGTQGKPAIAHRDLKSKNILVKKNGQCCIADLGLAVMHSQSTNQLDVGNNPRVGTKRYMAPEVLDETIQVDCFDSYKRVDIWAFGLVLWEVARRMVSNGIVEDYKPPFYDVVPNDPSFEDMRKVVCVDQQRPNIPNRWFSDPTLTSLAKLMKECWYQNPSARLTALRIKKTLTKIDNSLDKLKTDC

CCN1CCN(Cc2ccc(NC(=O)c3ccc(C)c(/C=C/c4cnc5[nH]ccc5c4OC)c3)cc2C(F)(F)F)CC1
inhibition [1]: 37.6%
inhibition [2]: 100%
residual activity [3]: 74%
residual activity [4]: 26%

CCN1CCN(Cc2ccc(NC(=O)c3ccc(C)c(Oc4ccnc5[nH]ccc45)c3)cc2C(F)(F)F)CC1
inhibition [5]: inactive
inhibition [6]: 82.3%
inhibition [7]: inactive
inhibition [8]: 1.2%
inhibition [9]: 4.5%
inhibition [10]: 2.3%

CNc1cc(Oc2cc(C(=O)Nc3cc(N4CCN(C)CC4)cc(C(F)(F)F)c3)ccc2C)ncn1
inhibition [11]: 4.3%
inhibition [12]: 11.9%
inhibition [13]: 39.1%
inhibition [14]: 7.6%
inhibition [15]: 6.9%
inhibition [16]: 20.3%
